Experiments:
T47D = assay: Growth inhibition of human T47D cells after 48 hrs by coulter counting analysis; assay type: functional
How it was run: (§1)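 Five-dose NCI-60 follow-up, 0.01–100 µM, made from DMSO stock in buffered saline (final DMSO <1%), in duplicate wells. Cells in RPMI 1640 with 10% FBS at 6×10^4 cells/ml, 37 °C, 5% CO2, 48 h. Cells diluted tenfold in saline, Coulter-counted and corrected for dilution. GI50, TGI and LC50 taken from log concentration–percent growth curves.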

NCI-H226 = assay: Growth inhibition of human NCI-H226 cells after 48 hrs by coulter counting analysis; assay type: functional; conditions: NCI-H226, 48 h; how it was run: as §1
TK-10 = assay: Growth inhibition of human TK10 cells after 48 hrs by coulter counting analysis; assay type: functional; conditions: TK-10, 48 h
How it was run: (§2)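 NCI five-dose screen, 0.01-100 µM, from DMSO stocks diluted in buffer saline (final DMSO <1%). Cells grown in RPMI 1640 + 10% FBS, seeded at 6×10^4 cells/ml, in duplicate wells. Exposure 48 h at 37 °C, 5% CO2. Cells diluted 10-fold in saline and counted by Coulter counter. GI50 derived from log concentration–percent growth inhibition curves. Controls carried matching PBS/saline/DMSO.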

SK-MEL-28 = assay: Growth inhibition of human SK-MEL-28 cells after 48 hrs by coulter counting analysis; assay type: functional; conditions: SK-MEL-28, 48 h; how it was run: as §1
SK-MEL-2 = assay: Growth inhibition of human SK-MEL-2 cells after 48 hrs by coulter counting analysis; assay type: functional; conditions: SK-MEL-2, 48 h; how it was run: as §1
[1] = Growth inhibition of human BT549 cells after 48 hrs by coulter counting analysis; assay type: functional; conditions: BT-549, 48 h
How it was run: (§3)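 NCI five-dose screen at 0.01-100 µM, diluted from DMSO stocks in buffered saline (final DMSO <1%). Cells at 6×10^4 cells/ml in RPMI 1640 with 10% FBS, in duplicate wells, at 37 °C under 5% CO2 for 48 h. Cells diluted tenfold in saline and Coulter-counted. GI50, TGI and LC50 taken from log concentration-growth inhibition curves.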

MDA-MB-435 = assay: Growth inhibition of human MDA-MB-435 cells after 48 hrs by coulter counting analysis; assay type: functional; conditions: MDA-MB-435, 48 h; how it was run: as §3
SNB-75 = assay: Growth inhibition of human SNB75 cells after 48 hrs by coulter counting analysis; assay type: functional; conditions: SNB-75, 48 h; how it was run: as §1
SF-268 = assay: Growth inhibition of human SF268 cells after 48 hrs by coulter counting analysis; assay type: functional; conditions: SF-268, 48 h; how it was run: as §1
[2] = target: Cyclin-dependent kinase 2/cyclin E1 (Homo sapiens) (UniProt P24864+P24941); assay: Inhibition of CDK2/Cyclin E1 (unknown origin) at 20 uM after 30 mins by scintillation counting analysis relative to control; assay type: protein-complex assay
How it was run: (§4)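 Recombinant kinases, cloned, expressed and purified in-house. Radiometric ³³P-ATP assay with kinase at ~10-50 nM final and 1-5 µg peptide or protein substrate. Compound at 20 µM final, in duplicate. Reaction started by adding ATP, run 30 min at ambient temperature, then spotted on P81 phosphocellulose. Plates washed in 1% phosphoric acid and counted by scintillation. No-substrate blank subtracted. Result is mean % activity change versus DMSO control.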

[3] = Growth inhibition of human EKVX cells after 48 hrs by coulter counting analysis; assay type: functional; how it was run: as §3
Malme-3M = assay: Growth inhibition of human MALME-3M cells after 48 hrs by coulter counting analysis; assay type: functional; how it was run: as §3
A498 = assay: Growth inhibition of human A498 cells after 48 hrs by coulter counting analysis; assay type: functional; conditions: A498, 48 h; how it was run: as §3
NCI-H460 = assay: Growth inhibition of human NCI-H460 cells after 48 hrs by coulter counting analysis; assay type: functional; conditions: NCI-H460, 48 h; how it was run: as §1
[4] = Growth inhibition of human HOP92 cells after 48 hrs by coulter counting analysis; assay type: functional; conditions: HOP-92, 48 h; how it was run: as §3
U-251 = assay: Growth inhibition of human U251 cells after 48 hrs by coulter counting analysis; assay type: functional; conditions: U-251, 48 h; how it was run: as §2
SW-620 = assay: Growth inhibition of human SW620 cells after 48 hrs by coulter counting analysis; assay type: functional; conditions: SW-620, 48 h; how it was run: as §1
[5] = Growth inhibition of human OVCAR4 cells after 48 hrs by coulter counting analysis; assay type: functional; conditions: OVCAR-4, 48 h; how it was run: as §1
[6] = Growth inhibition of human UO31 cells after 48 hrs by coulter counting analysis; assay type: functional; conditions: UO-31, 48 h; how it was run: as §2
[7] = Growth inhibition of human UACC257 cells after 48 hrs by coulter counting analysis; assay type: functional; conditions: UACC-257, 48 h; how it was run: as §2
SK-OV-3 = assay: Growth inhibition of human SKOV3 cells after 48 hrs by coulter counting analysis; assay type: functional; conditions: SK-OV-3, 48 h; how it was run: as §1
MCF7 = assay: Growth inhibition of human MCF7 cells after 48 hrs by coulter counting analysis; assay type: functional; conditions: MCF7, 48 h; how it was run: as §3
[8] = target: Glycogen synthase kinase-3 beta (Homo sapiens) (UniProt P49841); assay: Inhibition of GSK-3beta (unknown origin) at 20 uM after 30 mins by scintillation counting analysis relative to control; how it was run: as §4
ACHN = assay: Growth inhibition of human ACHN cells after 48 hrs by coulter counting analysis; assay type: functional; how it was run: as §3
A549 = assay: Growth inhibition of human A549/ATCC cells after 48 hrs by coulter counting analysis; assay type: functional; conditions: A549, 48 h; how it was run: as §3
M14 = assay: Growth inhibition of human M14 cells after 48 hrs by coulter counting analysis; assay type: functional; conditions: M14, 48 h; how it was run: as §3
KM12 = assay: Growth inhibition of human KM12 cells after 48 hrs by coulter counting analysis; assay type: functional; conditions: KM12, 48 h; how it was run: as §3
SNB-19 = assay: Growth inhibition of human SNB19 cells after 48 hrs by coulter counting analysis; assay type: functional; conditions: SNB-19, 48 h; how it was run: as §1
NCI-H522 = assay: Growth inhibition of human NCI-H522 cells after 48 hrs by coulter counting analysis; assay type: functional; conditions: NCI-H522, 48 h; how it was run: as §1
CAKI-1 = assay: Growth inhibition of human CAKI-1 cells after 48 hrs by coulter counting analysis; assay type: functional; conditions: CAKI-1, 48 h; how it was run: as §3
CCRF-CEM = assay: Growth inhibition of human CCRF-CEM cells after 48 hrs by coulter counting analysis; assay type: functional; how it was run: as §3
[9] = Growth inhibition of human UACC62 cells after 48 hrs by coulter counting analysis; assay type: functional; conditions: UACC-62, 48 h; how it was run: as §2
[10] = Growth inhibition of human OVCAR8 cells after 48 hrs by coulter counting analysis; assay type: functional; conditions: OVCAR-8, 48 h; how it was run: as §1
[11] = Growth inhibition of human RXF393 cells after 48 hrs by coulter counting analysis; assay type: functional; conditions: RXF 393, 48 h; how it was run: as §1
RPMI-8226 = assay: Growth inhibition of human RPMI8226 cells after 48 hrs by coulter counting analysis; assay type: functional; conditions: RPMI-8226, 48 h; how it was run: as §1
[12] = Growth inhibition of human OVCAR3 cells after 48 hrs by coulter counting analysis; assay type: functional; conditions: OVCAR-3, 48 h; how it was run: as §1
COLO 205 = assay: Growth inhibition of human COLO205 cells after 48 hrs by coulter counting analysis; assay type: functional; conditions: COLO 205, 48 h; how it was run: as §3
K562 = assay: Growth inhibition of human K562 cells after 48 hrs by coulter counting analysis; assay type: functional; conditions: K562, 48 h; how it was run: as §3
[13] = Growth inhibition of human MOLT4 cells after 48 hrs by coulter counting analysis; assay type: functional; conditions: MOLT-4, 48 h; how it was run: as §1

Chain of Glycogen synthase kinase-3 beta (Homo sapiens) (P49841 whole entry, looked up): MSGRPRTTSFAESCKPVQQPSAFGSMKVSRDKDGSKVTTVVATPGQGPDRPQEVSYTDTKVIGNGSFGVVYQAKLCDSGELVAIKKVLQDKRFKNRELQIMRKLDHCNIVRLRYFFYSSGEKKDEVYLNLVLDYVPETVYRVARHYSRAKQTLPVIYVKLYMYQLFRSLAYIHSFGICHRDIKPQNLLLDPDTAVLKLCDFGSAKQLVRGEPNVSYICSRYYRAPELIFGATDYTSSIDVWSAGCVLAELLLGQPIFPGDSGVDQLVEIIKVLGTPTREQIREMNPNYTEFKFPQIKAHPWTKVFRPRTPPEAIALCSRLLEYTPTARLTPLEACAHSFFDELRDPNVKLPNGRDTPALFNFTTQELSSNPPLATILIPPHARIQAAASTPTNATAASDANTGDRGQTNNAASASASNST

COc1ccccc1/C=C/C(=O)c1c(O)cc2occc2c1OC
GI50 (T47D): 55.9 µM | GI50 (NCI-H226): 25.1 µM | GI50 (TK-10): 21.9 µM | GI50 (SK-MEL-28): > 100 µM | GI50 (SK-MEL-2): > 100 µM | GI50 [1]: 28.2 µM | GI50 (MDA-MB-435): 5.69 µM | GI50 (SNB-75): 7.49 µM | GI50 (SF-268): 22.2 µM | inhibition [2]: 6% | GI50 [3]: 33.7 µM | GI50 (Malme-3M): 18.9 µM | GI50 (A498): 46 µM | GI50 (NCI-H460): > 100 µM | GI50 [4]: 2.98 µM | GI50 (U-251): 18.9 µM | GI50 (SW-620): > 100 µM | GI50 [5]: > 100 µM | GI50 [6]: > 100 µM | GI50 [7]: > 100 µM | GI50 (SK-OV-3): 21.3 µM | GI50 (MCF7): 9.56 µM | inhibition [8]: 17% | GI50 (ACHN): 30 µM | GI50 (A549): > 100 µM | GI50 (M14): > 100 µM | GI50 (KM12): > 100 µM | GI50 (SNB-19): 30.8 µM | GI50 (NCI-H522): > 100 µM | GI50 (CAKI-1): > 100 µM | GI50 (CCRF-CEM): 9.72 µM | GI50 [9]: 23.7 µM | GI50 [10]: 53.8 µM | GI50 [11]: 14.9 µM | GI50 (RPMI-8226): 23.5 µM | GI50 [12]: 47.4 µM | GI50 (COLO 205): > 100 µM

C=CCc1c2c(c(OC)c3ccoc13)C(=O)/C(=C/c1ccccc1OC)O2
GI50 (T47D): 4.34 µM | GI50 (NCI-H226): 3.22 µM | GI50 (TK-10): 6.5 µM | GI50 (SK-MEL-28): 5.21 µM | GI50 (SK-MEL-2): 6.06 µM | GI50 [1]: 4.44 µM | GI50 (MDA-MB-435): 3.12 µM | GI50 (SNB-75): 1.44 µM | GI50 (SF-268): 3.73 µM | inhibition [2]: 0% | GI50 [3]: 4.41 µM | GI50 (Malme-3M): 19.8 µM | GI50 (A498): 5.81 µM | GI50 (NCI-H460): 3.46 µM | GI50 [4]: 2.07 µM | GI50 (U-251): 3.53 µM | GI50 (K562): 3.51 µM | GI50 (SW-620): 4.24 µM | GI50 [5]: 3.34 µM | GI50 [6]: 4.98 µM | GI50 [13]: 3.52 µM | GI50 [7]: 6.41 µM | GI50 (SK-OV-3): 5.45 µM | GI50 (MCF7): 2.92 µM | inhibition [8]: 56% | GI50 (ACHN): 4.32 µM | GI50 (A549): 4.12 µM | GI50 (M14): 8.19 µM | GI50 (KM12): 3.49 µM | GI50 (SNB-19): 5.83 µM | GI50 (NCI-H522): 3.16 µM | GI50 (CAKI-1): 3.15 µM | GI50 (CCRF-CEM): 3.44 µM | GI50 [9]: 4.14 µM | GI50 [10]: 3.87 µM | GI50 [11]: 2.47 µM | GI50 (RPMI-8226): 3.51 µM | GI50 [12]: 3.28 µM | GI50 (COLO 205): 7.64 µM
